For three compounds, GI50 and Activity results are on record in ChEMBL document CHEMBL1765004 (2011).

As a reminder, the GI50 is the concentration that inhibits growth by half. A high value points to lower sensitivity of the cells.

The source made the active and inactive calls. No cut-off for these calls is given here.

The first test deals with NCI-H522. The test is described as follows: Anticancer activity against human NCI-H522 cells. It counts as functional. In short, it runs like this: (§1)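 NCI-DTP 60 cell line screen; GI50 values supplied by NCI-DTP. HCT-116 GI50 for some entries determined instead by a separate group (Henry Ford Hospital). Compounds failing initial single-dose testing at 10 μM (<25% growth inhibition) were not taken to five-dose testing.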
Turning to `C/C1=C\[C@H](C)C[C@H](C)OC(=O)C[C@H](c2ccc(O)cc2)NC(=O)[C@@H](Cc2c(Br)[nH]c3ccccc23)NC(=O)[C@H](C)NC(=O)[C@@H](C)C1` [JASPLAKINOLIDE M], the GI50 came out at 200 nM.

The compound `C/C1=C\[C@H](C)C[C@H](C)OC(=O)C[C@H](c2ccc(O)cc2)NC(=O)[C@@H](Cc2c[nH]c3ccccc23)N(C)C(=O)[C@H](C)NC(=O)[C@@H](C)C1` [JASPLAKINOLIDE Q] had a GI50 of 160 nM.

For the compound `C/C1=C\[C@H](C)C[C@H](C)OC(=O)C[C@H](c2ccc(O)c(O)c2)NC(=O)[C@@H](Cc2c(Br)[nH]c3ccccc23)N(C)C(=O)[C@H](C)NC(=O)[C@@H](C)C1`, the GI50 was 60 nM.

In the next test the test system is HCT-116. The test can be described thus: Antimicrofilament activity in human HCT116 cells assessed as loss of microfilament at 0.05 uM by rhodamine-phalloidin staining. It counts as functional, cell-based.
Consider `C/C1=C\[C@H](C)C[C@H](C)OC(=O)C[C@H](c2ccc(O)c(O)c2)NC(=O)[C@@H](Cc2c(Br)[nH]c3ccccc23)N(C)C(=O)[C@H](C)NC(=O)[C@@H](C)C1`, for which the outcome was Active.

The next test relates to U-251. The test can be described thus: Anticancer activity against human U251 cells. In kind it is functional. In short, it runs like this: as §1
Consider `C/C1=C\[C@H](C)C[C@H](C)OC(=O)C[C@H](c2ccc(O)cc2)NC(=O)[C@@H](Cc2c(Br)[nH]c3ccccc23)NC(=O)[C@H](C)NC(=O)[C@@H](C)C1` [JASPLAKINOLIDE M], for which the GI50 was 60 nM.

Regarding `C/C1=C\[C@H](C)C[C@H](C)OC(=O)C[C@H](c2ccc(O)cc2)NC(=O)[C@@H](Cc2c[nH]c3ccccc23)N(C)C(=O)[C@H](C)NC(=O)[C@@H](C)C1` [JASPLAKINOLIDE Q], the 50% growth inhibitory concentration (GI50) was 30 nM.

Compound `C/C1=C\[C@H](C)C[C@H](C)OC(=O)C[C@H](c2ccc(O)c(O)c2)NC(=O)[C@@H](Cc2c(Br)[nH]c3ccccc23)N(C)C(=O)[C@H](C)NC(=O)[C@@H](C)C1` registered a GI50 of 40 nM.

A further test concerns HCT-116. The test can be described thus: Antimicrofilament activity in human HCT116 cells assessed as additional loss of microfilament at 0.1 uM by rhodamine-phalloidin staining. In kind it is functional, cell-based.
Regarding `C/C1=C\[C@H](C)C[C@H](C)OC(=O)C[C@H](c2ccc(O)c(O)c2)NC(=O)[C@@H](Cc2c(Br)[nH]c3ccccc23)N(C)C(=O)[C@H](C)NC(=O)[C@@H](C)C1`, the result was Active.

In another test the test system is HCT-116. The test can be described thus: Antimicrofilament activity in human HCT116 cells assessed as complete loss of microfilament network at 0.5 uM to 5 uM by rhodamine-phalloidin staining.
Regarding `C/C1=C\[C@H](C)C[C@H](C)OC(=O)C[C@H](c2ccc(O)c(O)c2)NC(=O)[C@@H](Cc2c(Br)[nH]c3ccccc23)N(C)C(=O)[C@H](C)NC(=O)[C@@H](C)C1`, the outcome was Active.

The test system of another test is IGROV-1. The test can be described thus: Anticancer activity against human IGROV1 cells. It counts as functional. Put shortly:
as §1
The compound `C/C1=C\[C@H](C)C[C@H](C)OC(=O)C[C@H](c2ccc(O)cc2)NC(=O)[C@@H](Cc2c(Br)[nH]c3ccccc23)NC(=O)[C@H](C)NC(=O)[C@@H](C)C1` [JASPLAKINOLIDE M] had a GI50 of 30 nM.

`C/C1=C\[C@H](C)C[C@H](C)OC(=O)C[C@H](c2ccc(O)cc2)NC(=O)[C@@H](Cc2c[nH]c3ccccc23)N(C)C(=O)[C@H](C)NC(=O)[C@@H](C)C1` [JASPLAKINOLIDE Q] registered a concentration for 50% growth inhibition (GI50) of 10 nM.

`C/C1=C\[C@H](C)C[C@H](C)OC(=O)C[C@H](c2ccc(O)c(O)c2)NC(=O)[C@@H](Cc2c(Br)[nH]c3ccccc23)N(C)C(=O)[C@H](C)NC(=O)[C@@H](C)C1` had a GI50 of 30 nM.

A further test deals with HCT-116. The test can be described thus: Antimicrofilament activity in human HCT116 cells assessed as total loss of microfilament network at 1 uM by rhodamine-phalloidin staining. It counts as functional, cell-based.
Consider `C/C1=C\[C@H](C)C[C@H](C)OC(=O)C[C@H](c2ccc(O)c(O)c2)NC(=O)[C@@H](Cc2c(Br)[nH]c3ccccc23)N(C)C(=O)[C@H](C)NC(=O)[C@@H](C)C1`, for which the outcome was Active.

Another test deals with A498. The test can be described thus: Anticancer activity against human A498 cells. It counts as functional. Put shortly:
as §1
`C/C1=C\[C@H](C)C[C@H](C)OC(=O)C[C@H](c2ccc(O)cc2)NC(=O)[C@@H](Cc2c(Br)[nH]c3ccccc23)NC(=O)[C@H](C)NC(=O)[C@@H](C)C1` [JASPLAKINOLIDE M] returned a GI50 of 170 nM.

In turn, `C/C1=C\[C@H](C)C[C@H](C)OC(=O)C[C@H](c2ccc(O)cc2)NC(=O)[C@@H](Cc2c[nH]c3ccccc23)N(C)C(=O)[C@H](C)NC(=O)[C@@H](C)C1` [JASPLAKINOLIDE Q] returned a GI50 of 80 nM.

On to `C/C1=C\[C@H](C)C[C@H](C)OC(=O)C[C@H](c2ccc(O)c(O)c2)NC(=O)[C@@H](Cc2c(Br)[nH]c3ccccc23)N(C)C(=O)[C@H](C)NC(=O)[C@@H](C)C1`, for which the GI50 worked out at 10 nM.

The next test relates to HCT-116. The test is described as follows: Antimicrofilament activity in human HCT116 cells assessed as total loss of microfilament network at 0.5 uM by rhodamine-phalloidin staining. It counts as functional, cell-based.
As to `C/C1=C\[C@H](C)C[C@H](C)OC(=O)C[C@H](c2ccc(O)c(O)c2)NC(=O)[C@@H](Cc2c(Br)[nH]c3ccccc23)N(C)C(=O)[C@H](C)NC(=O)[C@@H](C)C1`, the result was Active.

Another test concerns HCT-116. The test is described as follows: Antimicrofilament activity in human HCT116 cells assessed as total loss of microfilament network at 5 uM by rhodamine-phalloidin staining. It counts as functional, cell-based.
With `C/C1=C\[C@H](C)C[C@H](C)OC(=O)C[C@H](c2ccc(O)c(O)c2)NC(=O)[C@@H](Cc2c(Br)[nH]c3ccccc23)N(C)C(=O)[C@H](C)NC(=O)[C@@H](C)C1`, the result was Active.

The subject of another test is LOX IMVI. The test is described as follows: Anticancer activity against human LOXIMVI cells. It counts as functional. Put shortly: as §1
In the case of `C/C1=C\[C@H](C)C[C@H](C)OC(=O)C[C@H](c2ccc(O)cc2)NC(=O)[C@@H](Cc2c(Br)[nH]c3ccccc23)NC(=O)[C@H](C)NC(=O)[C@@H](C)C1` [JASPLAKINOLIDE M], the GI50 came to 20 nM.

Regarding `C/C1=C\[C@H](C)C[C@H](C)OC(=O)C[C@H](c2ccc(O)cc2)NC(=O)[C@@H](Cc2c[nH]c3ccccc23)N(C)C(=O)[C@H](C)NC(=O)[C@@H](C)C1` [JASPLAKINOLIDE Q], the 50% growth inhibitory concentration (GI50) was 20 nM.

`C/C1=C\[C@H](C)C[C@H](C)OC(=O)C[C@H](c2ccc(O)c(O)c2)NC(=O)[C@@H](Cc2c(Br)[nH]c3ccccc23)N(C)C(=O)[C@H](C)NC(=O)[C@@H](C)C1`: growth was halved (GI50) at 7 nM.

Another test relates to HCT-116. The test is described as follows: Antimicrofilament activity in human HCT116 cells assessed as loss of microfilament at 0.01 uM by rhodamine-phalloidin staining. It counts as functional, cell-based.
With `C/C1=C\[C@H](C)C[C@H](C)OC(=O)C[C@H](c2ccc(O)c(O)c2)NC(=O)[C@@H](Cc2c(Br)[nH]c3ccccc23)N(C)C(=O)[C@H](C)NC(=O)[C@@H](C)C1`, the outcome was inactive.

The test system of the next test is MDA-MB-231. The test is described as follows: Anticancer activity against human MDA-MB-231 cells. It counts as functional. Put shortly: as §1
As for `C/C1=C\[C@H](C)C[C@H](C)OC(=O)C[C@H](c2ccc(O)cc2)NC(=O)[C@@H](Cc2c(Br)[nH]c3ccccc23)NC(=O)[C@H](C)NC(=O)[C@@H](C)C1` [JASPLAKINOLIDE M], halving of growth (GI50) required 210 nM.

`C/C1=C\[C@H](C)C[C@H](C)OC(=O)C[C@H](c2ccc(O)cc2)NC(=O)[C@@H](Cc2c[nH]c3ccccc23)N(C)C(=O)[C@H](C)NC(=O)[C@@H](C)C1` [JASPLAKINOLIDE Q] yielded a concentration for 50% growth inhibition (GI50) of 70 nM.

For the compound `C/C1=C\[C@H](C)C[C@H](C)OC(=O)C[C@H](c2ccc(O)c(O)c2)NC(=O)[C@@H](Cc2c(Br)[nH]c3ccccc23)N(C)C(=O)[C@H](C)NC(=O)[C@@H](C)C1`, growth was halved (GI50) at 90 nM.

The subject of another test is HCT-116. The test is described as follows: Anticancer activity against human HCT116 cells. It counts as functional. Put shortly: as §1
On to `C/C1=C\[C@H](C)C[C@H](C)OC(=O)C[C@H](c2ccc(O)cc2)NC(=O)[C@@H](Cc2c(Br)[nH]c3ccccc23)NC(=O)[C@H](C)NC(=O)[C@@H](C)C1` [JASPLAKINOLIDE M], for which growth was halved (GI50) at 130 nM.

`C/C1=C\[C@H](C)C[C@H](C)OC(=O)C[C@H](c2ccc(O)cc2)NC(=O)[C@@H](Cc2c[nH]c3ccccc23)N(C)C(=O)[C@H](C)NC(=O)[C@@H](C)C1` [JASPLAKINOLIDE Q] yielded a concentration for 50% growth inhibition (GI50) of 50 nM.

In turn, `C/C1=C\[C@H](C)C[C@H](C)OC(=O)C[C@H](c2ccc(O)c(O)c2)NC(=O)[C@@H](Cc2c(Br)[nH]c3ccccc23)N(C)C(=O)[C@H](C)NC(=O)[C@@H](C)C1` came in with a concentration for 50% growth inhibition (GI50) of 70 nM.

Another test deals with DU-145. The test is described as follows: Anticancer activity against human DU145 cells. In kind it is functional. Put shortly: as §1
On to `C/C1=C\[C@H](C)C[C@H](C)OC(=O)C[C@H](c2ccc(O)cc2)NC(=O)[C@@H](Cc2c(Br)[nH]c3ccccc23)NC(=O)[C@H](C)NC(=O)[C@@H](C)C1` [JASPLAKINOLIDE M], for which the GI50 worked out at 250 nM.

`C/C1=C\[C@H](C)C[C@H](C)OC(=O)C[C@H](c2ccc(O)cc2)NC(=O)[C@@H](Cc2c[nH]c3ccccc23)N(C)C(=O)[C@H](C)NC(=O)[C@@H](C)C1` [JASPLAKINOLIDE Q]: the GI50 came out at 100 nM.

Take `C/C1=C\[C@H](C)C[C@H](C)OC(=O)C[C@H](c2ccc(O)c(O)c2)NC(=O)[C@@H](Cc2c(Br)[nH]c3ccccc23)N(C)C(=O)[C@H](C)NC(=O)[C@@H](C)C1`: it took 80 nM to inhibit growth by half (GI50).
